Results reported in ChEMBL document CHEMBL4765236, “Insights into the Antimicrobial Activity and Cytotoxicity of Engineered α-Helical Peptide Amphiphiles” (J Med Chem, 2016).
Active and inactive are the calls of the source. The calls are words filed in the database; no cut-off is given here.

How the values were obtained:
HepG2 [1] = assay: Induction of cell cycle arrest in human HepG2 cells assessed as accumulation at G2/M phase at 32 uM incubated for 24 hrs by annexin-V/FITC staining-based FACS flow cytometry analysis (reference value: 28.75 %); format: functional
HepG2 [2] = assay: Induction of cell cycle arrest in human HepG2 cells assessed as accumulation at S phase at 64 uM incubated for 24 hrs by annexin-V/FITC staining-based FACS flow cytometry analysis (reference value: 20.51 %); format: functional
Escherichia coli [3] = assay: Induction of morphological changes in Escherichia coli O157:H7 CICC 21530 assessed as membrane blebbing at 1 times MIC after 60 mins by SEM analysis; format: functional, organism-based
HepG2 [4] = assay: Induction of ROS generation in human HepG2 cells assessed as increase in fluorescence intensity up to 32 uM incubated for 8 hrs by DCFH-DA staining-based fluorescence analysis; format: functional, cell-based; conditions: dose microM <=32, time 8.0 hrs
Escherichia coli [5] = assay: Induction of morphological changes in Escherichia coli O157:H7 CICC 21530 assessed as membrane creeping at 1 times MIC after 60 mins by SEM analysis; format: functional, organism-based
Staphylococcus aureus [6] = assay: Induction of morphological changes in Staphylococcus aureus ATCC 29213 assessed as membrane stunting at 1 times MIC after 60 mins by SEM analysis; format: functional, organism-based
Procedure, shortened: (§1)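 S. aureus grown to exponential phase in MHB at 37 °C with shaking at 220 rpm. Cells washed twice in PBS, resuspended to OD600 0.2, then exposed to peptide at 1× MIC for 60 min at 37 °C; untreated cells served as control. Cells were pelleted, PBS-washed, fixed overnight in 2.5% glutaraldehyde at 4 °C, dehydrated through graded ethanol then tert-butanol, and imaged by SEM.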

Cell membrane [7] = assay: Induction of cell membrane disruption in Escherichia coli O157:H7 CICC 21530 assessed as propidium iodide-positive cells at 1 times MIC measured after 30 mins by flow cytometry analysis (reference value: 5.7 %); format: subcellular
HepG2 [8] = assay: Induction of cell cycle arrest in human HepG2 cells assessed as accumulation at sub-G1 phase at 64 uM incubated for 24 hrs by annexin-V/FITC staining-based FACS flow cytometry analysis (reference value: 0.07%); format: functional
Cell membrane [9] = assay: Induction of cell membrane disruption in Escherichia coli O157:H7 CICC 21530 assessed as propidium iodide-positive cells at 2 times MIC measured after 30 mins by flow cytometry analysis (reference value: 5.7 %); format: subcellular
Staphylococcus aureus [10] = assay: Induction of morphological changes in Staphylococcus aureus ATCC 29213 assessed as membrane creeping at 1 times MIC after 60 mins by SEM analysis; format: functional, organism-based; procedure, shortened: as §1
HepG2 [11] = assay: Induction of cell cycle arrest in human HepG2 cells assessed as accumulation at Go/G1 phase at 64 uM incubated for 24 hrs by annexin-V/FITC staining-based FACS flow cytometry analysis (reference value: 54.61 %); format: functional
Cell membrane [12] = assay: Induction of cell membrane disruption in Escherichia coli O157:H7 CICC 21530 assessed as propidium iodide-positive cells at 0.5 times MIC measured after 30 mins by flow cytometry analysis (reference value: 5.7 %); format: subcellular
HepG2 [13] = assay: Induction of cell cycle arrest in human HepG2 cells assessed as accumulation at S phase at 32 uM incubated for 24 hrs by annexin-V/FITC staining-based FACS flow cytometry analysis (reference value: 20.51 %); format: functional
Escherichia coli [14] = assay: Induction of morphological changes in Escherichia coli O157:H7 CICC 21530 assessed as membrane destruction at 1 times MIC after 60 mins by SEM analysis; format: functional, organism-based
Escherichia coli [15] = assay: Induction of morphological changes in Escherichia coli O157:H7 CICC 21530 assessed as membrane stunting at 1 times MIC after 60 mins by SEM analysis; format: functional, organism-based
HepG2 [16] = assay: Induction of cell cycle arrest in human HepG2 cells assessed as accumulation at sub-G1 phase at 32 uM incubated for 24 hrs by annexin-V/FITC staining-based FACS flow cytometry analysis (reference value: 0.07%); format: functional
HepG2 [17] = assay: Induction of cell cycle arrest in human HepG2 cells assessed as accumulation at Go/G1 phase at 32 uM incubated for 24 hrs by annexin-V/FITC staining-based FACS flow cytometry analysis (reference value: 54.61 %); format: functional
Staphylococcus aureus [18] = assay: Induction of morphological changes in Staphylococcus aureus ATCC 29213 assessed as membrane destruction at 1 times MIC after 60 mins by SEM analysis; format: functional, organism-based; procedure, shortened: as §1
HepG2 [19] = assay: Induction of cell cycle arrest in human HepG2 cells assessed as accumulation at G2/M phase at 64 uM incubated for 24 hrs by annexin-V/FITC staining-based FACS flow cytometry analysis (reference value: 28.75 %); format: functional
HepG2 [20] = assay: Induction of morphological changes in human HepG2 cells assessed as appearance of rounded cells at 32 uM after 24 hrs by SEM analysis; format: functional, cell-based
Cell membrane [21] = assay: Induction of cell membrane disruption in Staphylococcus aureus ATCC 29213 assessed as spread of fluorescent signal across membrane surface at 1 times MIC in presence of FITC-labelled compound after 30 mins by confocal laser-scanning microscope analysis; format: subcellular
[22] = Drug distribution in human HepG2 cells assessed as fluorescence signal in presence of FITC-labelled peptide at 32 uM measured after 8 hrs by DAPI staining based confocal microscopy; format: ADME, cell-based; conditions: hepg2, 8 h
Procedure, shortened: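 HepG2 cells incubated with FITC-labelled peptide at 32 µM. Fluorescence distribution imaged by confocal laser-scanning microscopy at intervals (1, 4 and 8 h).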

HepG2 [23] = assay: Induction of morphological changes in human HepG2 cells assessed as cytoskeleton damage at 32 uM after 24 hrs by SEM analysis; format: functional, cell-based
HepG2 [24] = assay: Induction of apoptosis in human HepG2 cells assessed as nuclear fragmentation at 32 uM measured after 8 hrs by DAPI staining based confocal microscopy; format: functional, cell-based
Procedure, shortened: (§2)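 HepG2 cells treated with 32 µM peptide for 2, 4 or 8 h and stained with DAPI. Nuclear morphology imaged by confocal microscopy, with untreated cells as control.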

HepG2 [25] = assay: Induction of apoptosis in human HepG2 cells assessed as nucleus budding at 32 uM incubated for 2 to 4 hrs by DAPI staining based confocal microscopy; format: functional, cell-based; conditions: time 2-4 hrs; procedure, shortened: as §2
Escherichia coli [26] = assay: Induction of morphological changes in Escherichia coli O157:H7 CICC 21530 assessed as outflow of cytoplasm at 1 times MIC after 60 mins by TEM analysis; format: functional, organism-based
HepG2 [27] = assay: Induction of morphological changes in human HepG2 cells assessed as decrease in adhesive monolayer at 32 uM after 24 hrs by inverted microscope analysis; format: functional, cell-based
HepG2 [28] = assay: Induction of apoptosis in human HepG2 cells assessed as nuclei condensation at 32 uM incubated for 2 to 4 hrs by DAPI-staining based confocal microscopy analysis; format: functional, cell-based; conditions: time 2-4 hrs; procedure, shortened: as §2
RAW264.7 = assay: Antiinflammatory activity against mouse RAW264.7 cells assessed as inhibition of LPS-induced nitric oxide production at 32 uM measured after 24 hrs by Griess reagent based ELISA; format: functional, cell-based
Procedure, shortened: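 RAW264.7 cells plated at 1-2 × 10^5 cells/mL and stimulated with 500 ng/mL LPS with or without peptide (0.5-64 µM) for 24 h at 37 °C. Controls were untreated cells and LPS alone. TNF-α in the supernatant measured by ELISA. NO measured by Griess reagent (1% sulfanilamide, 0.1% naphthylethylenediamine, 5% phosphoric acid).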

Row | Substance | Activity (HepG2 [1]) [%] | Activity (HepG2 [2]) [%] | Activity (Escherichia coli [3]) | Activity (Escherichia coli [5]) | Activity (Staphylococcus aureus [6]) | Activity (Cell membrane [7]) [%] | Activity (HepG2 [8]) [%] | Activity (Cell membrane [9]) [%] | Activity (Staphylococcus aureus [10]) | Activity (HepG2 [11]) [%] | Activity (Cell membrane [12]) [%] | Activity (HepG2 [13]) [%] | Activity (Escherichia coli [14]) | Activity (Escherichia coli [15]) | Activity (HepG2 [16]) [%] | Activity (HepG2 [17]) [%] | Activity (Staphylococcus aureus [18]) | Activity (HepG2 [19]) [%] | also measured
1 | H-WGEAFSAGVHRLANGGNG-NH2 | 29.33 | 31.61 | Active | Active | Active | 22.9 | 2.26 | 27.7 | Active | 34.77 | 14.3 | 25.26 | Active | Active | 1.06 | 52.45 | Active | 30.85 | Activity (HepG2 [4]): inactive
2 | H-WLRAFRRLVRRLARGLRR-NH2 | 21.23 | 11.48 | Active | Active | Active | 91.1 | 77.66 | 98 | Active | 5.83 | 78.9 | 33.17 | Active | Active | 24.8 | 21.35 | Active | 5.67 | Activity (HepG2 [20]): Active; Activity (Cell membrane [21]): Active; Drug uptake [22]: Active; Activity (HepG2 [23]): Active; Activity (HepG2 [24]): Active; Activity (HepG2 [25]): Active; Activity (Escherichia coli [26]): Active; Activity (HepG2 [27]): Active; Activity (HepG2 [28]): Active; Activity (RAW264.7): Active
